Measured values published in ChEMBL document CHEMBL4138117, “Pentapeptides for the treatment of small cell lung cancer: Optimisation by Nind-alkyl modification of the tryptophan side chain” (Eur J Med Chem, 2017).
pIC50: −log10 of the molar value. Active and inactive are the calls of the source. The calls are words filed in the database; no cut-off is given here. *1 amine or outer side, *2 acyl side, *3 side chain or, on linkers, in order; H or OH if unused. Where a SMILES comes first, the peptide text is derived from it. [ ]: non-standard residue; d: D form. X1 = C=CC(C)(C)n1cc(C[C@@H](N[*:1])C(=O)[*:2])c2ccccc21; dTrp(1-Bu) = CCCCn1cc(C[C@@H](N)C(=O)O)c2ccccc21; dNMeF = CN[C@H](Cc1ccccc1)C(=O)O

How the values were obtained:
[1] = test system: NCI-H69; assay: Cytotoxicity against human H69 cells assessed as decrease in cell viability after 48 hrs by resazurin dye-based assay; format: functional; details: NCI-H69, 48 h
Summary of the method: (§1)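 H69 and DMS79 suspension cells grown in 10% FBS/RPMI-1640 at 37 °C, 5% CO2. Seeded at 1 x 10^4 cells/well in triplicate and given peptide the same day at 0.1–30 µM final, diluted in 50% FBS/saline. After 48 h, resazurin (0.125 mg/ml in PBS) added for 5 h, then fluorescence read and % viability calculated. Three independent repeats; IC50 taken from dose-response curves.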

[2] = test system: DMS-79; assay: Cytotoxicity against human DMS79 cells assessed as decrease in cell viability after 48 hrs by resazurin dye-based assay; format: functional; details: DMS-79, 48 h; summary of the method: as §1
[3] = Retention time of the compound in mouse plasma at 400 ug/ml after 3 hrs by RP-HPLC method; format: ADME, cell-free
Summary of the method: (§2)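 Peptide added to neat mouse plasma at 400 µg/ml and held at 37 °C. Aliquots taken at 0, 3, 24 and 48 h and analysed by RP-HPLC on a C8 column. Parent and degradation product(s) reported as relative percentage; n = 3.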

[4] = Retention time of the compound in mouse plasma at 400 ug/ml after 24 hrs by RP-HPLC method; format: ADME, cell-free; summary of the method: as §2
[5] = Drug metabolism in neat mouse plasma at 400 ug/ml by RP-HPLC method; format: ADME, cell-free; details: TDE = time-dependent effect; summary of the method: as §2
[6] = Metabolic stability in neat mouse plasma assessed as parent compound remaining at 400 ug/ml after 3 hrs by RP-HPLC method; format: ADME, cell-free; details: read-out: Stability; summary of the method: as §2
[7] = Metabolic stability in neat mouse plasma assessed as parent compound remaining at 400 ug/ml after 48 hrs by RP-HPLC method; format: ADME, cell-free; details: read-out: Stability; summary of the method: as §2
[8] = Retention time of the compound in mouse plasma at 400 ug/ml after 48 hrs by RP-HPLC method; format: ADME, cell-free; summary of the method: as §2
[9] = Retention time of the compound in mouse plasma at 400 ug/ml measured immediately after compound addition by RP-HPLC method; format: ADME, cell-free; summary of the method: as §2
[10] = Drug metabolism in mouse plasma at 400 ug/ml after 48 hrs by mass spectrophotometric method; format: ADME, cell-free
[11] = test system: NCI-H69; assay: Induction of apoptosis in human H69 cells assessed as loss of plasma membrane integrity at 6 uM after 48 hrs by acridine orange/ethidium bromide staining-based inverted fluorescence microscopic method; format: functional, cell-based
Summary of the method: (§3)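 Cells seeded at 1 x 10^4 cells/well and treated with peptide at 6 µM final in complete medium for 48 h at 37 °C, 5% CO2, with an untreated control. Then 1:1 AO/EB mix (100 µg/ml of each dye in PBS) added and cells viewed by inverted fluorescence microscopy at 10x.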

[12] = test system: DMS-79; assay: Induction of apoptosis in human DMS79 cells assessed as loss of plasma membrane integrity at 6 uM after 48 hrs by acridine orange/ethidium bromide staining-based inverted fluorescence microscopic method; format: functional, cell-based; summary of the method: as §3
[13] = test system: NCI-H69; assay: Induction of apoptosis in human H69 cells assessed as increase in late apoptotic cells at 6 uM after 48 hrs by acridine orange/ethidium bromide staining-based inverted fluorescence microscopic method; format: functional, cell-based; summary of the method: as §3
[14] = test system: DMS-79; assay: Induction of apoptosis in human DMS79 cells assessed as increase in late apoptotic cells at 6 uM after 48 hrs by acridine orange/ethidium bromide staining-based inverted fluorescence microscopic method; format: functional, cell-based; summary of the method: as §3
[15] = test system: NCI-H69; assay: Induction of apoptosis in human H69 cells assessed as increase in necrotic cells at 6 uM after 48 hrs by acridine orange/ethidium bromide staining-based inverted fluorescence microscopic method; format: functional, cell-based; summary of the method: as §3
[16] = test system: DMS-79; assay: Induction of apoptosis in human DMS79 cells assessed as increase in necrotic cells at 6 uM after 48 hrs by acridine orange/ethidium bromide staining-based inverted fluorescence microscopic method; format: functional, cell-based; summary of the method: as §3
[17] = test system: NCI-H69; assay: Induction of apoptosis in human H69 cells assessed as cell shrinkage at 6 uM after 48 hrs by acridine orange/ethidium bromide staining-based inverted fluorescence microscopic method; format: functional; summary of the method: as §3
[18] = test system: DMS-79; assay: Induction of apoptosis in human DMS79 cells assessed as cell shrinkage at 6 uM after 48 hrs by acridine orange/ethidium bromide staining-based inverted fluorescence microscopic method; format: functional; summary of the method: as §3
[19] = test system: NCI-H69; assay: Induction of apoptosis in human H69 cells assessed as chromatin condensation at 6 uM after 48 hrs by acridine orange/ethidium bromide staining-based inverted fluorescence microscopic method; format: functional, cell-based; summary of the method: as §3
[20] = test system: DMS-79; assay: Induction of apoptosis in human DMS79 cells assessed as chromatin condensation at 6 uM after 48 hrs by acridine orange/ethidium bromide staining-based inverted fluorescence microscopic method; format: functional, cell-based; summary of the method: as §3
[21] = Metabolic stability in CD1 mouse liver S9 fraction at 400 ug/ml after 1 to 3 hrs in presence of UDPGA, NADPH, GSH, PAPS by RP-HPLC method; format: ADME, subcellular
Summary of the method: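 Male CD-1 mouse liver S9 fraction incubated with peptide as in the plasma study, at 37 °C. Reaction started by adding a 1:1:1:1 cofactor mix made in 200 mM Tris pH 7.4 with 2 mM MgCl2; final levels NADPH 1 mM, UDPGA 0.5 mM, GSH 0.05 mM, PAPS 0.05 mg/ml. Aliquots at 0, 1, 2 and 3 h analysed by RP-HPLC.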

[22] = Drug level in mouse plasma treated with (S)-2-((3R,6R,9S,12R)-3,9-dibenzyl-6,12-bis((1-butyl-1H-indol-3-yl)methyl)-4,7,10-trioxo-2,5,8,11-tetraazatridecanamido)-4-methylpentanamide at 400 ug/ml after 48 hrs by mass spectrophotometric method; format: ADME, cell-free
[23] = Drug level in mouse plasma treated with (S)-2-((3R,6R,9S,12R)-3,9-dibenzyl-6,12-bis((1-butyl-1H-indol-3-yl)methyl)-4,7,10-trioxo-2,5,8,11-tetraazatridecanamido)-4-methylpentanamide at 400 ug/ml after 3 to 48 hrs by RP-HPLC method; format: ADME, cell-free; summary of the method: as §2
[24] = Drug metabolism in mouse plasma assessed as formation of (3R,6R,9S,12R,15S)-3,9-dibenzyl-6,12-bis((1-butyl-1H-indol-3-yl)methyl)-15-isobutyl-4,7,10,13-tetraoxo-2,5,8,11,14-pentaazahexadecan-16-oic acid at 400 ug/ml after 48 hrs by mass spectrophotometric method; format: ADME, cell-free
[25] = test system: DMS-79; assay: Induction of apoptosis in human DMS79 cells assessed as early apoptotic cells at 2 uM after 24 hrs by Annexin V/SYTOX Blue staining-based flow cytometric method (reference value: 6.4 +/- 0.4%); format: functional
[26] = test system: DMS-79; assay: Induction of apoptosis in human DMS79 cells assessed as late apoptotic cells at 2 uM after 24 hrs by Annexin V/SYTOX Blue staining-based flow cytometric method (reference value: 28.6 +/- 8.2%); format: functional
[27] = test system: DMS-79; assay: Induction of apoptosis in human DMS79 cells assessed as necrotic cells at 2 uM after 24 hrs by Annexin V/SYTOX Blue staining-based flow cytometric method (reference value: 3.3 +/- 0.6%); format: functional
[28] = test system: DMS-79; assay: Induction of apoptosis in human DMS79 cells assessed as viable cells at 2 uM after 24 hrs by Annexin V/SYTOX Blue staining-based flow cytometric method (reference value: 61.7 +/- 9.1%); format: functional; details: DMS-79, 24 h, read-out: Activity
[29] = test system: DMS-79; assay: Induction of apoptosis in human DMS79 cells assessed as early apoptotic cells at 6 uM after 24 hrs by Annexin V/SYTOX Blue staining-based flow cytometric method (reference value: 6.4 +/- 0.4%); format: functional
[30] = test system: DMS-79; assay: Induction of apoptosis in human DMS79 cells assessed as late apoptotic cells at 6 uM after 24 hrs by Annexin V/SYTOX Blue staining-based flow cytometric method (reference value: 28.6 +/- 8.2%); format: functional
[31] = test system: DMS-79; assay: Induction of apoptosis in human DMS79 cells assessed as necrotic cells at 6 uM after 24 hrs by Annexin V/SYTOX Blue staining-based flow cytometric method (reference value: 3.3 +/- 0.6%); format: functional
[32] = test system: DMS-79; assay: Induction of apoptosis in human DMS79 cells assessed as viable cells at 6 uM after 24 hrs by Annexin V/SYTOX Blue staining-based flow cytometric method (reference value: 61.7 +/- 9.1%); format: functional; details: DMS-79, 24 h, read-out: Activity
[33] = test system: DMS-79; assay: Induction of apoptosis in human DMS79 cells assessed as viable cells after 24 hrs by Annexin V/SYTOX Blue staining-based flow cytometric method; format: functional, cell-based
[34] = Drug metabolism in mouse plasma assessed as formation of (3R,6R,9S,12R,15S)-3,9-dibenzyl-6-((1H-indol-3-yl)methyl)-12-((1-butyl-1H-indol-3-yl)methyl)-15-isobutyl-4,7,10,13-tetraoxo-2,5,8,11,14-pentaazahexadecan-16-oic acid at 400 ug/ml after 3 to 48 hrs by RP-HPLC method

CN[C@H](Cc1ccccc1)C(=O)N[C@H](Cc1c[nH]c2ccccc12)C(=O)N[C@@H](Cc1ccccc1)C(=O)N[C@H](Cc1c[nH]c2ccccc12)C(=O)N[C@@H](CC(C)C)C(N)=O (H-[dNMeF][dW]F[dW]L-NH2)
pIC50 [1]: 4.51 | pIC50 [2]: 4.64

C=CC(C)(C)n1cc(C[C@@H](NC(=O)[C@H](Cc2ccccc2)NC(=O)[C@@H](Cc2c[nH]c3ccccc23)NC(=O)[C@@H](Cc2ccccc2)NC)C(=O)N[C@@H](CC(C)C)C(N)=O)c2ccccc21 (H-[dNMeF][dW]F[X1]L-NH2)
Retention_time [3]: 24.89 min | Retention_time [4]: 24.86 min | pIC50 [1]: 5.55 | pIC50 [2]: 5.36 | Drug metabolism [5]: Tde | remaining at 3 h, 400 ug/ml [6]: 87.8% | remaining at 48 h, 400 ug/ml [7]: 35.9% | Retention_time [8]: 24.86 min | Retention_time [9]: 24.62 min | Drug metabolism [10]: Metabolite_Detected

CCCCn1cc(C[C@@H](NC(=O)[C@H](Cc2ccccc2)NC(=O)[C@@H](Cc2cn(CCCC)c3ccccc23)NC(=O)[C@@H](Cc2ccccc2)NC)C(=O)N[C@@H](CC(C)C)C(N)=O)c2ccccc21 (H-[dNMeF][dTrp(1-Bu)]F[dTrp(1-Bu)]L-NH2)
Retention_time [3]: 27.93 min | Retention_time [4]: 27.94 min | Activity [11]: Active | Activity [12]: Active | Activity [13]: Active | Activity [14]: Active | Activity [15]: Active | Activity [16]: Active | Activity [17]: Active | Activity [18]: Active | Activity [19]: Active | Activity [20]: Active | Drug metabolism [5]: Tde | Retention_time [8]: 27.94 min | Retention_time [9]: 27.53 min | Drug metabolism [10]: Metabolite_Notdetected | Stability [21]: Stable

CCCCn1cc(C[C@@H](NC(=O)[C@H](Cc2ccccc2)NC(=O)[C@@H](Cc2c[nH]c3ccccc23)NC(=O)[C@@H](Cc2ccccc2)NC)C(=O)N[C@@H](CC(C)C)C(=O)O)c2ccccc21 (H-[dNMeF][dW]F[dTrp(1-Bu)]L-OH)
Retention_time [3]: 25.3 min | Retention_time [4]: 25.29 min | Drug metabolism [22]: Metabolite_Detected | Drug metabolism [23]: Metabolite_Detected | pIC50 [1]: < 4.52 | pIC50 [2]: < 4.52 | Retention_time [8]: 25.27 min | Retention_time [9]: 25.36 min | Drug metabolism [10]: Metabolite_Notdetected

CCCCn1cc(C[C@@H](NC(=O)[C@H](Cc2ccccc2)NC(=O)[C@@H](Cc2c[nH]c3ccccc23)NC(=O)[C@@H](Cc2ccccc2)NC)C(=O)N[C@@H](CC(C)C)C(N)=O)c2ccccc21 (H-[dNMeF][dW]F[dTrp(1-Bu)]L-NH2)
Retention_time [3]: 25.29 min | Retention_time [4]: 25.26 min | Drug metabolism [24]: Metabolite_Detected | Activity [11]: Active | Activity [12]: Active | Activity [13]: Active | Activity [14]: Active | Activity [15]: Active | Activity [16]: Active | Activity [17]: Active | Activity [18]: Active | Activity [19]: Active | Activity [20]: Active | Activity [25]: 8% | Activity [26]: 36.4% | Activity [27]: 2.3% | viability at 2 µM [28]: 53.3% | Activity [29]: 1.9% | Activity [30]: 95.5% | Activity [31]: 1.6% | viability at 6 µM [32]: 1% | Activity [33]: Dose-dependent effect | Drug metabolism [5]: Tde | Retention_time [8]: 25.23 min | Retention_time [9]: 25 min | Stability [21]: Stable | Drug metabolism [34]: Metabolite_Detected
